Assay [1] concerns the target Growth hormone secretagogue receptor type 1 (Homo sapiens, UniProt Q92847). Kind of assay: Inhibition of [125I]Ghrelin binding to human Ghrelin receptor expressed in CHO-K1 cells after 60 mins by liquid scintillation spectrometry. It counts as cell-based. An outline of the steps:
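Membranes from CHO-K1 cells stably expressing human GHSR, prepared in modified HEPES pH 7.4. 0.25 mg membrane incubated with 0.03 nM [125I]human ghrelin for 60 min at 25°C; nonspecific binding with […]. Filter-bound radioactivity counted by liquid scintillation. Duplicates at multiple concentrations; one-site competition fit for IC50, Ki by Cheng-Prusoff.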

Assay [2] addresses Growth hormone secretagogue receptor type 1 (Mus musculus) (UniProt Q99P50). The assay is described as follows: Binding affinity to mouse Ghrelin receptor in mouse hypothalamus after 90 mins in presence of receptor antagonist (S)-6-(4-Fluorophenoxy)-3-(piperidin-3-ylmethyl)-2-o-tolylquinazolin-4(3H)-one. As to conditions: tested as the 11C-labelled form.

The source made the active and inactive calls. No cut-off for these calls is given here.

Chain of Growth hormone secretagogue receptor type 1 (Mus musculus) (Q99P50 whole entry, looked up): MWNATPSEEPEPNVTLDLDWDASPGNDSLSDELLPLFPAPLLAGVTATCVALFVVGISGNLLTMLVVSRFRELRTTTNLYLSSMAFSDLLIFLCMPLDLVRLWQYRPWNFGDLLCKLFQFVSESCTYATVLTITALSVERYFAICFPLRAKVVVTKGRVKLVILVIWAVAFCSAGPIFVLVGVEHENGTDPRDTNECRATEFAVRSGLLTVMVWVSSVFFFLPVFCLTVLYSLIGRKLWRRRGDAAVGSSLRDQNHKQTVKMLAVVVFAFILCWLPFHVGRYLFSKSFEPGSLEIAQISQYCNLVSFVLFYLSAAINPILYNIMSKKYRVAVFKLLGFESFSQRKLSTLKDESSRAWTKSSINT
Chain of Growth hormone secretagogue receptor type 1 (Q92847 whole entry): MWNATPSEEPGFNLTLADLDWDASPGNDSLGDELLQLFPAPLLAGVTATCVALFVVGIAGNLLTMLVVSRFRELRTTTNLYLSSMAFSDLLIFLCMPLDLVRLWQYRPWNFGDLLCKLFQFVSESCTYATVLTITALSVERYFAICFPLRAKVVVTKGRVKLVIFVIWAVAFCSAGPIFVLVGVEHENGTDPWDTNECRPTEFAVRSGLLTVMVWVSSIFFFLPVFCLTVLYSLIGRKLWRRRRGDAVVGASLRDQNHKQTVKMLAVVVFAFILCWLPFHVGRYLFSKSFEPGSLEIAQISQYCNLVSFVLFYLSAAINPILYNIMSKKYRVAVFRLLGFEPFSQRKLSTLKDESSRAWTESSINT

As a reminder, the Ki is a measure of affinity in units of concentration, obtained from inhibition or displacement. Turning to `Cc1ccccc1-c1nc2ccc(Oc3ccc(F)cc3)cc2c(=O)n1C[C@H]1CCCN(C)C1`, the inhibition constant (Ki) in assay [1] was 22 nM. In addition, the result in assay [2] was Active.
